Converted amounts (≈) assume the structure as drawn. The source made the active and inactive calls. The calls are words filed in the database; no cut-off is given here. Bridge positions count the residues as written; N and C are the ends. Square brackets hold non-standard residues; d marks the D form. Peptide text beside a SMILES is read from it. * marks the point of attachment. βNA = c1ccc2cc(N*)ccc2c1; Dab = NCC[C@H](N)C(=O)O
Legend:
Klebsiella aerogenes [1] = assay: Decrease in 1,2'-DiNaphtylAmine efflux in multidrug resistant Enterobacter aerogenes EA289 over-expressing AcrAB-TolC up to 32 uM after 18 hrs measured every 4 sec for 6 mins in presence of glucose by fluorescence assay; format: functional
Method in brief: (§1)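 EA289 grown 24 h at 37°C, washed and resuspended in PPB at OD600 0.25. Cells loaded with 1,2'-DNA 32 µM plus CCCP 5 µM for 18 h at 37°C in the dark, washed, then mixed with compound (final 0.5–128 µM) at 37°C. Fluorescence (ex 370/em 420 nm) read every 4 s for 6 min. Glucose added at cycle 20 (~100 s) to start efflux.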

Klebsiella aerogenes [2] = assay: Antibacterial activity against Enterobacter aerogenes EA298 TolC deficient after 18 hrs by broth dilution method; settings: EA298, 18 h
Escherichia coli [3] = assay: Antibacterial activity against AcrAB deficient Escherichia coli AG100A after 18 hrs by broth dilution method; format: functional
Method in brief: (§2)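 Broth microdilution MIC in MH broth with two-fold serial dilutions of compounds from DMSO solutions (final DMSO ≤ 0.5%). Inoculum was 2x10⁵ cfu per 200 µL, incubated 18 h at 37°C. MIC was the lowest concentration with no visible growth, given as the mean of at least three independent experiments, in µM. AG100A was grown with kanamycin (50 µg.mL^-1).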

Klebsiella aerogenes [4] = assay: Antibacterial activity against multidrug resistant Enterobacter aerogenes EA289 over-expressing AcrAB-TolC after 18 hrs by broth dilution method; format: functional; settings: EA289, 18 h
Method in brief: (§3)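 Broth microdilution in MH broth. Inoculum 2x10⁵ cfu per well, with two-fold serial dilutions of compound from DMSO stocks (final DMSO ≤0.5%). MIC is the lowest concentration with no visible growth after 18 h at 37°C. Values are means of at least three independent experiments, in µM. Strains grown at 37°C; EA298 kept with kanamycin 50 µg.mL^-1.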

Escherichia coli [5] = assay: Antibacterial activity against wild type Escherichia coli AG100 after 18 hrs by broth dilution method; format: functional; settings: AG100, 18 h; method in brief: as §2
Klebsiella aerogenes [6] = assay: Induction of membrane permeability in multidrug resistant Enterobacter aerogenes EA289 over-expressing AcrAB-TolC assessed as increase in nitrocefin hydrolysis measured for 1 hr in presence of CCCP; format: functional
Method in brief: (§4)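 EA289 grown to exponential phase (OD600 0.5), washed in PPB (K₂HPO₄ 20 mM, MgCl₂ 1 mM, pH 7), adjusted to OD 0.375. Cells mixed with two-fold dilutions of compound (final 2–64 µM) plus CCCP 3.3 µM at 37°C. Nitrocefin added at t=0; OD490 followed for 1 h. Duplicate or triplicate.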

Klebsiella aerogenes [7] = assay: Antibacterial activity against multidrug resistant Enterobacter aerogenes EA289 over-expressing AcrAB-TolC after 18 hrs in presence of polymyxin B nonapeptide by broth dilution method; format: functional; settings: EA289, 18 h; method in brief: as §3
Klebsiella aerogenes [8] = assay: Antibacterial activity against Enterobacter aerogenes EA298 TolC deficient after 18 hrs in presence of polymyxin B nonapeptide by broth dilution method; settings: EA298, 18 h
Escherichia coli [9] = assay: Antibacterial activity against AcrAB deficient Escherichia coli AG100A after 18 hrs in presence of polymyxin B nonapeptide by broth dilution method; format: functional
Escherichia coli [10] = assay: Antibacterial activity against wild type Escherichia coli AG100 after 18 hrs in presence of polymyxin B nonapeptide by broth dilution method; format: functional; settings: AG100, 18 h
Klebsiella aerogenes [11] = assay: Decrease in 1,2'-DiNaphtylAmine efflux in multidrug resistant Enterobacter aerogenes EA289 over-expressing AcrAB-TolC at 8 to 16 uM after 18 hrs measured every 4 sec for 6 mins in presence of glucose by fluorescence assay; format: functional; method in brief: as §1
Klebsiella aerogenes [12] = assay: Induction of membrane permeability in multidrug resistant Enterobacter aerogenes EA289 over-expressing AcrAB-TolC assessed as nitrocefin hydrolysis at 64 uM after 1 hr in presence of CCCP relative to control; format: functional; parameters: scale not given: the % may be the effect or the level left; method in brief: as §4
Klebsiella aerogenes [13] = assay: Induction of membrane permeability in multidrug resistant Enterobacter aerogenes EA289 over-expressing AcrAB-TolC assessed as nitrocefin hydrolysis at 3 uM up to 20 mins in presence of CCCP relative to control; format: functional; method in brief: as §4
Klebsiella aerogenes [14] = assay: Decrease in 1,2'-DiNaphtylAmine efflux in multidrug resistant Enterobacter aerogenes EA289 over-expressing AcrAB-TolC up to 128 uM after 18 hrs measured every 4 sec for 6 mins in presence of glucose by fluorescence assay
Klebsiella aerogenes [15] = assay: Decrease in 1,2'-DiNaphtylAmine efflux in multidrug resistant Enterobacter aerogenes EA289 over-expressing AcrAB-TolC at 32 uM after 18 hrs measured every 4 sec for 6 mins in presence of glucose by fluorescence assay; format: functional; method in brief: as §1
[16] = Binding affinity to Zn2+ in Muller-Hinton broth at 50 uM by ESI-MS analysis
Method in brief: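 Free ligand incubated in Mueller Hinton broth, the medium used for the antibacterial assays, then analysed by positive-ion ESI mass spectrometry for metal-bound species. […] Preformed Zn(II) and Cu(II) complexes were incubated in MH under the same conditions to check their stability.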

Klebsiella aerogenes [17] = assay: Induction of membrane permeability in multidrug resistant Enterobacter aerogenes EA289 over-expressing AcrAB-TolC assessed as nitrocefin hydrolysis at 32 uM after 50 mins in presence of CCCP relative to control; format: functional; parameters: scale not given: the % may be the effect or the level left; method in brief: as §4
Klebsiella aerogenes [18] = assay: Induction of membrane permeability in multidrug resistant Enterobacter aerogenes EA289 over-expressing AcrAB-TolC assessed as nitrocefin hydrolysis at 0.75 to 48 uM after 1 hr in presence of CCCP; format: functional

| Compound | MIC (Klebsiella aerogenes [2]) [µM] | MIC (Escherichia coli [3]) [µM] | MIC (Klebsiella aerogenes [4]) [µM] | MIC (Escherichia coli [5]) [µM] | Activity (Klebsiella aerogenes [6]) | MIC (Klebsiella aerogenes [7]) [µM] | MIC (Klebsiella aerogenes [8]) [µM] | MIC (Escherichia coli [9]) [µM] | MIC (Escherichia coli [10]) [µM] | further results |
| --- | --- | --- | --- | --- | --- | --- | --- | --- | --- | --- |
| N#CC(C#N)=NNc1cccc(Cl)c1 |  |  |  |  |  |  |  |  |  | Activity (Klebsiella aerogenes [1]): Active |
| CN1CCN(c2c(F)cc3c(=O)c(C(=O)O)cn(CCF)c3c2F)CC1 [FLEROXACIN] | 16 (≈ 5.91 µg/mL) | 0.125 (≈ 0.0462 µg/mL) | > 128 | 0.5 (≈ 0.185 µg/mL) |  |  |  |  |  |  |
| NCCCCCCO[C@@H]1[C@@H](OCc2ccc3ccccc3c2)[C@H](N)C[C@H](N)[C@H]1O[C@H]1O[C@H](CN)[C@@H](OCc2ccc3ccccc3c2)[C@H](OCc2ccc3ccccc3c2)[C@H]1N | 4 (≈ 3.37 µg/mL) | 8 (≈ 6.74 µg/mL) | 16 (≈ 13.5 µg/mL) | 8 (≈ 6.74 µg/mL) | Dose-dependent effect | 16 to 32 | 4 to 8 | 4 | 8 |  |
| NC[C@H]1O[C@H](O[C@H]2[C@H](OCCCCCCNC(=O)CCCCN(Cc3ccccn3)Cc3ccccn3)[C@@H](OCc3ccc4ccccc4c3)[C@H](N)C[C@@H]2N)[C@H](N)[C@@H](OCc2ccc3ccccc3c2)[C@@H]1OCc1ccc2ccccc2c1 | 8 (≈ 8.99 µg/mL) | 8 to 16 (≈ 8.99 to 18 µg/mL) | 16 (≈ 18 µg/mL) | 8 to 16 (≈ 8.99 to 18 µg/mL) | Dose-dependent effect | 8 | 4 to 8 | 2 to 4 | 4 | Activity (Klebsiella aerogenes [11]): Active; Activity (Klebsiella aerogenes [12]): 60% |
| POLYMYXIN B |  |  |  |  |  |  |  |  |  | Activity (Klebsiella aerogenes [13]): Active |
| N=C(N)NCCC[C@H](NC(=O)[C@@H](N)Cc1ccccc1)C(=O)Nc1ccc2ccccc2c1 (H-Phe-Arg-βNA) |  |  |  |  |  |  |  |  |  | Activity (Klebsiella aerogenes [14]): inactive |
| NC[C@H]1O[C@H](O[C@H]2[C@H](O)[C@@H](O)[C@H](N)C[C@@H]2N)[C@H](N)[C@@H](O)[C@@H]1O [NEAMINE] | > 128 | 128 (≈ 41.3 µg/mL) | 32 (≈ 10.3 µg/mL) | 16 to 32 (≈ 5.16 to 10.3 µg/mL) |  | 16 | > 128 | 128 | 8 |  |
| O=C(O)c1cn(C2CC2)c2cc(N3CCNCC3)c(F)cc2c1=O [CIPROFLOXACIN] | 8 (≈ 2.65 µg/mL) | 0.03 (≈ 0.00994 µg/mL) | 64 (≈ 21.2 µg/mL) | 0.125 (≈ 0.0414 µg/mL) |  |  |  |  |  |  |
| CC(C)(O/N=C(\C(=O)N[C@@H]1C(=O)N2C(C(=O)[O-])=C(C[n+]3ccccc3)CS[C@H]12)c1csc(N)n1)C(=O)O [CEFTAZIDIME] | > 128 | 0.25 (≈ 0.137 µg/mL) | > 128 | 0.5 (≈ 0.273 µg/mL) |  |  |  |  |  |  |
| NC[C@H]1O[C@H](O[C@H]2[C@H](OCCCCCCNC(=O)CCCC(=O)Nc3cccc(CN(Cc4ccccc4)Cc4ccccc4)c3)[C@@H](OCc3ccc4ccccc4c3)[C@H](N)C[C@@H]2N)[C@H](N)[C@@H](OCc2ccc3ccccc3c2)[C@@H]1OCc1ccc2ccccc2c1 | 64 to 128 (≈ 79.4 to 159 µg/mL) | 32 to 128 (≈ 39.7 to 159 µg/mL) | 128 (≈ 159 µg/mL) | 128 (≈ 159 µg/mL) | Dose-dependent effect | 128 | 32 to 64 | 32 | 32 to 64 | Activity (Klebsiella aerogenes [15]): Active; Activity (Klebsiella aerogenes [12]): 20% |
| NC[C@H]1O[C@H](O[C@H]2[C@H](OCCCCCCNC(=O)CCCC(=O)N3CCCNCCNCCCNCC3)[C@@H](OCc3ccc4ccccc4c3)[C@H](N)C[C@@H]2N)[C@H](N)[C@@H](OCc2ccc3ccccc3c2)[C@@H]1OCc1ccc2ccccc2c1 | 2 to 4 (≈ 2.28 to 4.55 µg/mL) | 2 (≈ 2.28 µg/mL) | 4 to 16 (≈ 4.55 to 18.2 µg/mL) | 4 (≈ 4.55 µg/mL) | Dose-dependent effect | 8 | 2 | 1 to 2 | 2 | Activity (Klebsiella aerogenes [11]): Active |
| [N-]=[N+]=NCCCCCCO[C@@H]1[C@@H](OCc2ccc3ccccc3c2)[C@H](N)C[C@H](N)[C@H]1O[C@H]1O[C@H](CN)[C@@H](OCc2ccc3ccccc3c2)[C@H](OCc2ccc3ccccc3c2)[C@H]1N | 16 (≈ 13.9 µg/mL) | 32 (≈ 27.8 µg/mL) | 16 (≈ 13.9 µg/mL) | 32 (≈ 27.8 µg/mL) |  | 8 to 32 | 32 | 16 | 32 |  |
| NC[C@H]1O[C@H](O[C@H]2[C@H](OCCCCCCNC(=O)CCCC(=O)Nc3cccc(CN(Cc4ccccn4)Cc4ccccn4)n3)[C@@H](OCc3ccc4ccccc4c3)[C@H](N)C[C@@H]2N)[C@H](N)[C@@H](OCc2ccc3ccccc3c2)[C@@H]1OCc1ccc2ccccc2c1 | 2 to 8 (≈ 2.49 to 9.95 µg/mL) | 2 (≈ 2.49 µg/mL) | 4 (≈ 4.97 µg/mL) | 2 to 4 (≈ 2.49 to 4.97 µg/mL) | Dose-dependent effect | 4 to 8 | 2 | 2 | 2 to 4 | Activity (Klebsiella aerogenes [11]): Active; Activity [16]: Active; Activity (Klebsiella aerogenes [17]): 90% |
| O=C(N[C@H](CO)[C@H](O)c1ccc([N+](=O)[O-])cc1)C(Cl)Cl [CHLORAMPHENICOL] | 32 (≈ 10.3 µg/mL) | 1 (≈ 0.323 µg/mL) | > 128 | 8 (≈ 2.59 µg/mL) |  |  |  |  |  |  |
| CC(C)C[C@@H]1NC(=O)[C@@H](Cc2ccccc2)NC(=O)[C@H](CCN)NC(=O)[C@@H](NC(=O)[C@H](CCN)NC(=O)[C@@H](N)[C@@H](C)O)CCNC(=O)[C@H]([C@@H](C)O)NC(=O)[C@H](CCN)NC(=O)[C@H](CCN)NC1=O (H-T[Dab][Dab][Dab][dF]L[Dab][Dab]T; lactam 3-C) |  |  |  |  |  |  |  |  |  | Activity (Klebsiella aerogenes [18]): inactive |

Source: ChEMBL document CHEMBL3994577, “New amphiphilic neamine conjugates bearing a metal binding motif active against MDR E. aerogenes Gram-negative bacteria” (2017)
